Assay results published in publication PMC3401037 (ACS Chemical Biology, 2012).
Entries after “also recorded” stand apart in the source; their conditions may differ.

What was measured:
[1] = test system: GC signaling; assay: AB.9 GRE:Luc cell reporter bioluminescence assay; assay type: cell-based, zebrafish; conditions: AB.9 GRE:Luc cells; for inhibition of dexamethasone-induced relative reporter activity: co-treated with 10 nM DEX (Figure 2 legend: 5 nM)
How it was run: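 AB.9 GRE:Luc cells were seeded at 35,000 cells/well one day ahead and held at 28 °C. Medium was then swapped for phenol-red-free L-15 with 0.5 mM luciferin before compound addition. Organotin runs used DEX in 17% (v/v) charcoal-treated FCS with TBT or DBT at 30–500 nM. Plates were sealed and read for 24 h at 28 °C. Analysis used one-way ANOVA with Dunnett's posttest; IC50 came from non-linear regression.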

[2] = test system: GC signaling; assay: GRIZLY assay: bioluminescence of single GRE:Luc transgenic zebrafish larvae; assay type: in vivo; conditions: for inhibition of dexamethasone-induced relative reporter activity: in presence of 5 μM dexamethasone; for relative reporter (luciferase) activity in response to treatment: 5 dpf, compound added to the water
How it was run: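 Single 4 dpf transgenic larvae were placed one per well in E3 medium with 0.5 mM luciferin and dosed via the water at 5 dpf. The antagonist was given with 5 μM DEX; organotins with 5 μM DEX for 24 h; salt stress was 250 mM NaCl. Plates were sealed and read at 28 °C. Larval n was 48 for dose–response and 22 for salt. Tests were non-parametric, with EC50/IC50 from non-linear regression.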

[3] = test system: Luciferase expression; assay: Whole mount immunohistochemistry with anti-luciferase antibody in GRE:Luc larvae; assay type: in vivo, zebrafish; conditions: 5 dpf larvae, 40 μM, 8 h
[4] = test system: GC signaling; assay: Pilot chemical screen of FDA approved drug library, AB.9 GRE:Luc cells; assay type: cell-based, zebrafish; conditions: 48 h; for retest for activation of GC signaling: at least 2 concentrations; for primary screen hit (activation of GC signaling): 4 μg/mL in 0.3% DMSO, robust z-score cutoff 12.3
How it was run: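 GRE:Luc AB.9 cells in luciferin-L-15 received library compounds prediluted to 40 μg/mL in 3% DMSO, giving a final 4 μg/mL in 0.3% DMSO. There were 3 replica plates, each with 8 DEX (10 μM) and 8 DMSO controls, read for 48 h. Log-transformed trapezoidal AUCs were robust z-scored, with a cutoff of 12.3 set by ROC/Youden index. Retests used a second supplier, the same setup and ≥2 concentrations.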

[5] = test system: GC signaling; assay: Pilot chemical screen of FDA approved drug library, GRE:Luc larvae; assay type: in vivo, zebrafish; conditions: 48 h; for retest for activation of GC signaling: GRE:Luc larvae, at least 2 concentrations; for primary screen hit (activation of GC signaling): larvae, 4 μg/mL in 0.3% DMSO, robust z-score cutoff 1.49
How it was run: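 Single 5 dpf GRE:Luc larvae in luciferin-E3 were exposed to library compounds at a final 4 μg/mL in 0.3% DMSO (prediluted to 40 μg/mL in 3% DMSO), with 5–11 replicates per compound. Each plate held 8 DEX (10 μM) and 8 DMSO controls; reading lasted 48 h. Hits were called from log-transformed AUCs, robust z-scored, above a cutoff of 1.49 chosen by ROC/Youden index. Retests used a second supplier and ≥2 concentrations.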

[6] = test system: endogenous cortisol levels; assay: Cortisol-ELISA of larval extracts; assay type: in vivo, zebrafish; conditions: after 20 min
How it was run: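 Osmotic stress was induced in 5 dpf larvae with 250 mM NaCl, and endogenous cortisol was followed over time after exposure (n = 5).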

SMILES: CCC[CH2][Sn]([Cl])([Cl])[CH2]CCC [DBT, dibutyltin dichloride]
- inhibition of dexamethasone-induced relative reporter activity [1]: significantly reduced by treatment with 250 and 500 nM DBT; also recorded: statistically significant inhibition of bioluminescence at higher concentrations
- inhibition of dexamethasone-induced relative reporter activity ([2]; GRE:Luc larvae): did not show statistically significant attenuation of GC signaling

SMILES: CCC[CH2][Sn]([CH2]CCC)[CH2]CCC [TBT, tributyltin]
- inhibition of dexamethasone-induced relative reporter activity [1]: indistinguishable from cells treated with DEX alone
- lowest concentration inhibiting GC signaling in GRE:Luc larvae ([2]; GRE:Luc larvae, 5 μM dexamethasone, measured for 24 h, p ≤ 0.05): 20 nM
- inhibition of dexamethasone-induced relative reporter activity ([2]; GRE:Luc larvae): effective in inhibiting GC signaling

SMILES: C[C@]12CCC(=O)C=C1CC[C@@H]1[C@@H]2[C@@H](O)C[C@]2(C=O)[C@@H](C(=O)CO)CC[C@@H]12 [aldosterone]
- relative reporter activity in response to treatment [1]: did not respond
- relative reporter (luciferase) activity in response to treatment ([2]; GRE:Luc larvae): did not respond

SMILES: C[C@H]1C[C@H]2[C@@H]3CCC4=CC(=O)C=C[C@]4(C)[C@@]3(F)[C@@H](O)C[C@]2(C)[C@@]1(O)C(=O)CO [betamethasone]
- fluorescence intensity of luciferase immunohistochemistry [3]: significant (p = 0.0115, n = 10) increase

SMILES: C[C@]12C[C@H](O)[C@H]3[C@@H](CCC4=CC(=O)CC[C@@]43C)[C@@H]1CC[C@@H]2C(=O)CO [corticosterone]
- retest for activation of GC signaling [4]: able to activate the GC signaling pathway
- retest for activation of GC signaling [5]: unable to do so at all concentrations tested
- primary screen hit (activation of GC signaling) [5]: not retained in the primary screen

SMILES: C[C@]12CCC(=O)C=C1CC[C@@H]1[C@@H]2[C@@H](O)C[C@@]2(C)[C@H]1CC[C@]2(O)C(=O)CO [cortisol, hydrocortisone]
- relative reporter (luciferase) activity in response to treatment ([2]; GRE:Luc larvae): responded in a dose-dependent manner

SMILES: C[C@@H]1C[C@H]2[C@@H]3CCC4=CC(=O)C=C[C@]4(C)[C@@]3(F)[C@@H](O)C[C@]2(C)[C@@]1(O)C(=O)CO [dexamethasone]
- induction of reporter activity at 1 dpf ([2]; 20 μM DEX, 1 dpf, 9 h after start of treatment): low-level yet non-significant induction
- relative reporter (luciferase) activity in response to treatment ([2]; GRE:Luc larvae): increase in relative luciferase activity
- relative reporter (luciferase) activity in response to treatment ([2]; GRE:Luc larvae, listed as DEX): responded in a dose-dependent manner

SMILES: Nc1c2c(nc3ccccc13)CCCC2O (stereo not drawn) [hydroxytacrine]
- primary screen hit (activation of GC signaling) [4]: false positive hits
- retest for activation of GC signaling [4]: could not be confirmed during the rescreen

SMILES: C=C1C[C@H]2[C@@H]3C=C(C)C4=CC(=O)CC[C@]4(C)[C@H]3CC[C@]2(C)[C@@]1(OC(C)=O)C(C)=O [melengestrol acetate]
- retest for activation of GC signaling [5]: dose-dependently activate GC signaling
- primary screen hit (activation of GC signaling) [5]: missed

SMILES: CC#C[C@]1(O)CC[C@H]2[C@@H]3CCC4=CC(=O)CCC4=C3[C@@H](c3ccc(N(C)C)cc3)C[C@@]21C [mifepristone]
- inhibition of dexamethasone-induced relative reporter activity [1]: blocked the response of the reporter to DEX treatment
- inhibition of dexamethasone-induced relative reporter activity ([2]; GRE:Luc larvae): blocked the response of the reporter to DEX treatment

SMILES: NCCC(O)(P(=O)(O)O)P(=O)(O)O [pamidronic acid]
- primary screen hit (activation of GC signaling) [4]: false positive hits
- retest for activation of GC signaling [4]: could not be confirmed during the rescreen

SMILES: C[C@]12C=CC(=O)C=C1CC[C@@H]1[C@@H]2C(=O)C[C@@]2(C)[C@H]1CC[C@]2(O)C(=O)CO [prednisone]
- primary screen hit (activation of GC signaling) [4]: being the exception
- retest for activation of GC signaling [4]: weak activation of GC signaling only at the highest concentration tested
- retest for activation of GC signaling [5]: unable to do so at all concentrations tested
- primary screen hit (activation of GC signaling) [5]: not retained in the primary screen

SMILES: CC(=O)[C@H]1CC[C@H]2[C@@H]3CC=C4C[C@@H](O)CC[C@]4(C)[C@H]3CC[C@]12C [pregnenolone]
- retest for activation of GC signaling [4]: did not activate the GC pathway
- cortisol levels in the larvae after treatment [6]: significantly increased cortisol levels
- cortisol levels in the larvae after treatment ([6]; listed as Pregnenolone): increase in cortisol (hydrocortisone) levels
- retest for activation of GC signaling [5]: confirmed to activate the GC signaling pathway in vivo
- primary screen hit (activation of GC signaling) [5]: scored as primary screen hits

SMILES: CC(=O)S[C@@H]1CC2=CC(=O)CC[C@]2(C)[C@H]2CC[C@@]3(C)[C@@H](CC[C@@]34CCC(=O)O4)[C@H]12 [spironolactone]
- primary screen hit (activation of GC signaling) [5]: scored as primary screen hits
